# Laboratory results as given in ChEMBL document CHEMBL3351863, “Optimization of 2-phenyl-pyrimidine-4-carboxamides towards potent, orally bioavailable and selective P2Y(12) antagonists for inhibition of platelet aggregation” (Bioorg Med Chem Lett, 2014).
# Target: P2Y purinoceptor 12 (Homo sapiens, UniProt Q9H244)
# Experiment: Displacement of [3H]-2-methyl-thio-adenosine 5'-diphosphate from human recombinant P2Y12 expressed in CHO cell membranes by scintillation counting method
# Details: not given; call rule not given here
# In short: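 CHO cells expressing recombinant P2Y₁₂ receptors, incubated with tritium-labeled 2-methyl-thio-adenosine 5'-diphosphate plus test compound; IC₅₀ from displacement curves, each point in triplicate; reference compound run with every compound set, and set re-analyzed if its IC₅₀ fell outside pre-set 95% confidence interval.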
# Chain of P2Y purinoceptor 12 (Q9H244 whole entry): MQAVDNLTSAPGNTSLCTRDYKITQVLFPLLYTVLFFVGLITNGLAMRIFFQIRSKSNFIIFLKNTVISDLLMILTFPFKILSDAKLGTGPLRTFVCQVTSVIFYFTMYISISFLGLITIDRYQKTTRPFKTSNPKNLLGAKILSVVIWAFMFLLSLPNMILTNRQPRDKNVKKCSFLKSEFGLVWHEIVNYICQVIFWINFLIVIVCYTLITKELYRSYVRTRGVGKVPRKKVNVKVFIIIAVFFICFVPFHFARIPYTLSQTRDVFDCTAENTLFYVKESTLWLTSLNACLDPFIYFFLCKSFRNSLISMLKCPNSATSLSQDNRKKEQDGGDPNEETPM
row,SMILES,IC50 [nM]
1,CCOC(=O)N1CCN(C(=O)[C@H](CCC(=O)O)NC(=O)c2cc(C3CCC(O)CC3)nc(-c3ccccc3)n2)CC1 (some centres undefined),40
2,CCCNc1cc(C(=O)N[C@@H](CCC(=O)O)C(=O)N2CCN(C(=O)OCC)CC2)nc(-c2ccccc2)n1,162

# Tested on: Platelet
# Experiment: Inhibition of ADP-induced platelet aggregation in human platelet rich plasma assessed as remaining activity at 500 nM by in-vitro light transmission aggregometry assay
# Format: functional
# Details: not given
# In short: (§1)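 Light transmission aggregometry in human platelet-rich plasma; compound incubated, aggregation triggered with 3 µM ADP; remaining activity (RA) recorded at a single compound level (1000, 500 or 100 nM).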
row,SMILES,Activity [%]
1,CCOC(=O)N1CCN(C(=O)[C@H](CCC(=O)O)NC(=O)c2cc(C3CCC(O)CC3)nc(-c3ccccc3)n2)CC1 (some centres undefined),<30

# Tested on: Platelet
# Experiment: Inhibition of ADP-induced platelet aggregation in human platelet rich plasma assessed as remaining activity at 100 nM by in-vitro light transmission aggregometry assay
# Format: functional
# Details: not given
# In short: as §1
row,SMILES,Activity [%]
1,CCOC(=O)N1CCN(C(=O)[C@H](CCC(=O)O)NC(=O)c2cc(C3CCC(O)CC3)nc(-c3ccccc3)n2)CC1 (some centres undefined),<70

# Tested on: Platelet
# Experiment: Inhibition of ADP-induced platelet aggregation in human platelet rich plasma by in-vitro light transmission aggregometry assay
# Format: functional
# Details: Homo sapiens, Platelet, Plasma
# In short: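 Human platelet-rich plasma incubated with compound, aggregation induced by 3 µM ADP and read by light transmission aggregometry; IC₅₀ derived from concentration–response curve.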
row,SMILES,IC50 [nM]
1,CCOC(=O)N1CCN(C(=O)[C@H](CCC(=O)O)NC(=O)c2cc(C3CCC(O)CC3)nc(-c3ccccc3)n2)CC1 (some centres undefined),171
2,CCCNc1cc(C(=O)N[C@@H](CCC(=O)O)C(=O)N2CCN(C(=O)OCC)CC2)nc(-c2ccccc2)n1,3820

# Tested on: not listed separately
# Experiment: Potency shift, ratio of IC50 for inhibition of ADP-induced platelet aggregation in human platelet rich plasma to IC50 for displacement of [3H]-2-methyl-thio-adenosine 5'-diphosphate from human recombinant P2Y12 expressed in CHO cell membranes
# Details: not given
row,SMILES,Ratio IC50
1,CCOC(=O)N1CCN(C(=O)[C@H](CCC(=O)O)NC(=O)c2cc(C3CCC(O)CC3)nc(-c3ccccc3)n2)CC1 (some centres undefined),4.3
2,CCCNc1cc(C(=O)N[C@@H](CCC(=O)O)C(=O)N2CCN(C(=O)OCC)CC2)nc(-c2ccccc2)n1,24

# Tested on: not listed separately
# Experiment: Protein binding in human plasma
# Format: ADME, cell-free
# Details: read-out: PPB (converted)
row,SMILES,fraction unbound
1,CCCNc1cc(C(=O)N[C@@H](CCC(=O)O)C(=O)N2CCN(C(=O)OCC)CC2)nc(-c2ccccc2)n1,0.015

# Tested on: not listed separately
# Experiment: Solubility in neutral pH
# Format: physicochemical
# Details: not given
row,SMILES,solubility
1,CCOC(=O)N1CCN(C(=O)[C@H](CCC(=O)O)NC(=O)c2cc(C3CCC(O)CC3)nc(-c3ccccc3)n2)CC1 (some centres undefined),soluble
2,CCCNc1cc(C(=O)N[C@@H](CCC(=O)O)C(=O)N2CCN(C(=O)OCC)CC2)nc(-c2ccccc2)n1,soluble

# Tested on: not listed separately
# Experiment: Solubility in basic pH
# Format: physicochemical
# Details: not given
row,SMILES,solubility
1,CCOC(=O)N1CCN(C(=O)[C@H](CCC(=O)O)NC(=O)c2cc(C3CCC(O)CC3)nc(-c3ccccc3)n2)CC1 (some centres undefined),soluble
2,CCCNc1cc(C(=O)N[C@@H](CCC(=O)O)C(=O)N2CCN(C(=O)OCC)CC2)nc(-c2ccccc2)n1,soluble

# Target: T1, Cytochrome P450 3A4 (Homo sapiens, UniProt P08684)
# T1 sequence (P08684 whole entry): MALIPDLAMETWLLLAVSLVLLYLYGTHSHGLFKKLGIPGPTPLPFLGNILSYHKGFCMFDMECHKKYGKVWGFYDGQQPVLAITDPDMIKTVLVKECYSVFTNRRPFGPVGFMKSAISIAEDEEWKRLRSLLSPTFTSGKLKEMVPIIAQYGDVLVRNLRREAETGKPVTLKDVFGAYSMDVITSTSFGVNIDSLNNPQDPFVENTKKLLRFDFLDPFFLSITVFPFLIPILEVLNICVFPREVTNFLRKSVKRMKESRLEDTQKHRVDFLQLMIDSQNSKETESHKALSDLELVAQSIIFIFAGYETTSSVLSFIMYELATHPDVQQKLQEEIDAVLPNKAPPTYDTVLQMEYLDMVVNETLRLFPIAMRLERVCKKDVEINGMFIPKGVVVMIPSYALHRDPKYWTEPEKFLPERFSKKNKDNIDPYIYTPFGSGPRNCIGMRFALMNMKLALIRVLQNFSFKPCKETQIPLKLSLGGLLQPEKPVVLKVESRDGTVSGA
# Experiment: Inhibition of CYP3A4 in human liver microsomes assessed as reduction in midazolam 1'-hydroxylation
# Format: ADME
# Details: not given
row,SMILES,inhibition (INH)
1,CCOC(=O)N1CCN(C(=O)[C@H](CCC(=O)O)NC(=O)c2cc(C3CCC(O)CC3)nc(-c3ccccc3)n2)CC1 (some centres undefined),Not Active
2,CCCNc1cc(C(=O)N[C@@H](CCC(=O)O)C(=O)N2CCN(C(=O)OCC)CC2)nc(-c2ccccc2)n1,Not Active

# Target: T1, Cytochrome P450 3A4
# Experiment: Inhibition of CYP3A4 in human liver microsomes assessed as reduction in testosterone 6beta-hydroxylation
# Format: ADME
# Details: not given
row,SMILES,inhibition (INH)
1,CCOC(=O)N1CCN(C(=O)[C@H](CCC(=O)O)NC(=O)c2cc(C3CCC(O)CC3)nc(-c3ccccc3)n2)CC1 (some centres undefined),Not Active
2,CCCNc1cc(C(=O)N[C@@H](CCC(=O)O)C(=O)N2CCN(C(=O)OCC)CC2)nc(-c2ccccc2)n1,Not Active

# Target: Cytochrome P450 2D6 (Homo sapiens, UniProt P10635)
# Sequence (P10635 whole entry): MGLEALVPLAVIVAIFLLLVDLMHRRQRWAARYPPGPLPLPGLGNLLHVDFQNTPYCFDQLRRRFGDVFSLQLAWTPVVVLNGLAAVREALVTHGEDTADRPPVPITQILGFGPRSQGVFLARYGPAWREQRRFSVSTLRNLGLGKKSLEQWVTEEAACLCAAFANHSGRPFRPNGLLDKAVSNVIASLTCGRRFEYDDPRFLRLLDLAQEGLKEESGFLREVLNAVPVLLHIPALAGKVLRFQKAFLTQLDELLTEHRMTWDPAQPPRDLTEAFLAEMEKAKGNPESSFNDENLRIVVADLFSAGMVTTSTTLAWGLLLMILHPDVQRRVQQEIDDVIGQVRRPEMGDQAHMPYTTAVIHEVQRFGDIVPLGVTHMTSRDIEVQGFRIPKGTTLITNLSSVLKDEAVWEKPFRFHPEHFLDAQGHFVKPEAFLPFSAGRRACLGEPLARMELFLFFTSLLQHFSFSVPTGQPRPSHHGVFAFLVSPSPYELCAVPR
# Experiment: Inhibition of CYP2D6 in human liver microsomes assessed as reduction in dextromethorphan-O demethylation
# Format: ADME
# Details: not given
row,SMILES,inhibition (INH)
1,CCOC(=O)N1CCN(C(=O)[C@H](CCC(=O)O)NC(=O)c2cc(C3CCC(O)CC3)nc(-c3ccccc3)n2)CC1 (some centres undefined),Not Active
2,CCCNc1cc(C(=O)N[C@@H](CCC(=O)O)C(=O)N2CCN(C(=O)OCC)CC2)nc(-c2ccccc2)n1,Not Active

# Target: Cytochrome P450 2C9 (Homo sapiens, UniProt P11712)
# Sequence (P11712 whole entry): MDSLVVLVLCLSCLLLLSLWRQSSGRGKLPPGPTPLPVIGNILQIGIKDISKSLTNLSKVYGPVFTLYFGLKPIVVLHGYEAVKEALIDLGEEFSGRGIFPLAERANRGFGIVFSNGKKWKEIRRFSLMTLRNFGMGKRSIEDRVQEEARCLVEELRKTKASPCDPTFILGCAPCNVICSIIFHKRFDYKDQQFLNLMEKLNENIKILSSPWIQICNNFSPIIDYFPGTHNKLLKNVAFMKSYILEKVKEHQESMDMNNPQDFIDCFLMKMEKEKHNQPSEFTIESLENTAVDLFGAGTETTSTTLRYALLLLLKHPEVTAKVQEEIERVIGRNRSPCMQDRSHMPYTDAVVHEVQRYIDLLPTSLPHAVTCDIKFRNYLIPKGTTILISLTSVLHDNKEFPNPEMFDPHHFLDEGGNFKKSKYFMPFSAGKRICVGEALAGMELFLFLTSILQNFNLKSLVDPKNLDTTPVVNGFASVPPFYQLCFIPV
# Experiment: Inhibition of CYP2C9 in human liver microsomes assessed as reduction in diclofenac 4'-hydroxylation
# Format: ADME
# Details: not given
row,SMILES,inhibition (INH)
1,CCOC(=O)N1CCN(C(=O)[C@H](CCC(=O)O)NC(=O)c2cc(C3CCC(O)CC3)nc(-c3ccccc3)n2)CC1 (some centres undefined),Not Active
2,CCCNc1cc(C(=O)N[C@@H](CCC(=O)O)C(=O)N2CCN(C(=O)OCC)CC2)nc(-c2ccccc2)n1,Not Active

# Tested on: Liver microsome
# Experiment: Metabolic stability assay in human liver microsomes assessed as parent drug disappearance at 1 uM after 20 mins by HPLC and mass spectrometry method
# Format: ADME
# Details: not given
row,SMILES,Stability
1,CCOC(=O)N1CCN(C(=O)[C@H](CCC(=O)O)NC(=O)c2cc(C3CCC(O)CC3)nc(-c3ccccc3)n2)CC1 (some centres undefined),Stable
2,CCCNc1cc(C(=O)N[C@@H](CCC(=O)O)C(=O)N2CCN(C(=O)OCC)CC2)nc(-c2ccccc2)n1,Stable

# Tested on: Liver microsome
# Experiment: Metabolic stability assay in rat liver microsomes assessed as parent drug disappearance at 1 uM after 20 mins by HPLC and mass spectrometry method
# Format: ADME
# Details: not given
row,SMILES,Stability
1,CCOC(=O)N1CCN(C(=O)[C@H](CCC(=O)O)NC(=O)c2cc(C3CCC(O)CC3)nc(-c3ccccc3)n2)CC1 (some centres undefined),Stable
2,CCCNc1cc(C(=O)N[C@@H](CCC(=O)O)C(=O)N2CCN(C(=O)OCC)CC2)nc(-c2ccccc2)n1,Stable

# Target: Voltage-gated inwardly rectifying potassium channel KCNH2 (Homo sapiens, UniProt Q12809)
# Sequence (Q12809 whole entry): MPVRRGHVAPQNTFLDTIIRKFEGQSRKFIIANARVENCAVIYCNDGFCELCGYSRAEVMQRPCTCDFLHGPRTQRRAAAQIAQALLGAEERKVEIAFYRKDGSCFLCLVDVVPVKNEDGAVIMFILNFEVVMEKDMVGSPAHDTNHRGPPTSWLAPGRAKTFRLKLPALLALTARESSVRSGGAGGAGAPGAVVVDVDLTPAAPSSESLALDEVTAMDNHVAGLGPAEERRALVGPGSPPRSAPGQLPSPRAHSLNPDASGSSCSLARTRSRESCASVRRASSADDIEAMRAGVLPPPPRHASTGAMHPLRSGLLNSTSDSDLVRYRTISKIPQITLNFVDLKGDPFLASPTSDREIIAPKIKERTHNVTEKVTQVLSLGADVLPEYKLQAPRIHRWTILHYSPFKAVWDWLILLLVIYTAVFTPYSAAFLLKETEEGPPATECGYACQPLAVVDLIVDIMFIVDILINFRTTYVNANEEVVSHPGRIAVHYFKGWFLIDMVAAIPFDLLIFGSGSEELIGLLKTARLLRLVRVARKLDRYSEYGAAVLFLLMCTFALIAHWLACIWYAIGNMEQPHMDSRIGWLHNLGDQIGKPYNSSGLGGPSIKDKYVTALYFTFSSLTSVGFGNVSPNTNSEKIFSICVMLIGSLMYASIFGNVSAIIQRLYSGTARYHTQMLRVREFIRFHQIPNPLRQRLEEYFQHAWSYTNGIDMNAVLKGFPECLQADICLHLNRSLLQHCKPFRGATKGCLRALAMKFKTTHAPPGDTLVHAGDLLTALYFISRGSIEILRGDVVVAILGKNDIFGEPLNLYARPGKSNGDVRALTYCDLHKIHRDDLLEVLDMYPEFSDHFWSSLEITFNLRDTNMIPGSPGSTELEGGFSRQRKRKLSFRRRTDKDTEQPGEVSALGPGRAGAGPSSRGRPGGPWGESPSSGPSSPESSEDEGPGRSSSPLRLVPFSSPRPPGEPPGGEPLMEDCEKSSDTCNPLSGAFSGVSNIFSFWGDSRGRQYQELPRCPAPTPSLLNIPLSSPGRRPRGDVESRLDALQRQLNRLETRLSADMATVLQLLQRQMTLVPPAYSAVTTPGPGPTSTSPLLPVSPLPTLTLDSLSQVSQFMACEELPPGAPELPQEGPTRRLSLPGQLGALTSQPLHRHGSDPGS
# Experiment: Inhibition of human ERG expressed in HEK cells by patch-clamp assay
# Format: cell-based
# Details: hek293
row,SMILES,inhibition (INH)
1,CCOC(=O)N1CCN(C(=O)[C@H](CCC(=O)O)NC(=O)c2cc(C3CCC(O)CC3)nc(-c3ccccc3)n2)CC1 (some centres undefined),Not Active
2,CCCNc1cc(C(=O)N[C@@H](CCC(=O)O)C(=O)N2CCN(C(=O)OCC)CC2)nc(-c2ccccc2)n1,Not Active

# Tested on: not listed separately
# Experiment: AUC in Wistar rat at 10 mg/kg, po
# Format: ADME, organism-based, Plasma
# Set-up: dose 10 mg/kg, route oral
# Details: Wistar, plasma
# In short: (§2)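 Rats dosed by iv infusion at 1 mg/kg (n = 2) or orally at 10 mg/kg (n = 3); plasma levels measured, limit of quantification ca. 1 ng/mL.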
row,SMILES,AUC [µM·h]
1,CCOC(=O)N1CCN(C(=O)[C@H](CCC(=O)O)NC(=O)c2cc(C3CCC(O)CC3)nc(-c3ccccc3)n2)CC1 (some centres undefined),0.0782

# Tested on: not listed separately
# Experiment: Cmax in Wistar rat at 10 mg/kg, po
# Format: ADME, organism-based
# Set-up: dose 10 mg/kg, route oral
# Details: Wistar, in vivo
# In short: as §2
row,SMILES,Cmax [nM]
1,CCOC(=O)N1CCN(C(=O)[C@H](CCC(=O)O)NC(=O)c2cc(C3CCC(O)CC3)nc(-c3ccccc3)n2)CC1 (some centres undefined),46.3
